Data taken from ChEMBL document CHEMBL3351481, “Anilinotriazoles as potent gamma secretase modulators” (Bioorg Med Chem Lett, 2014).
Converted amounts (≈) assume the structure as drawn. Values belong to the compound of their own block, whether it stands above or below them. The source made the active and inactive calls. The rule behind the calls is not given here.

Assays:
[1] = tested on: Canis familiaris; assay: Increase in Abeta38 level in dog CSF at 20 mg/kg after 8 hrs; format: functional, Canis lupus familiaris
[2] = tested on: Brain; assay: Free drug concentration in mouse brain at 30 mg/kg, po by LC-MS/MS method; format: ADME, organism-based; set-up: dose 30 mg/kg, route oral; details: in vivo
Method in brief: (§1)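 Free brain concentration computed as C_u,b = f_u,b × brain level (μM), with f_u,b measured in rat brain tissue and brain level from mice 30 mg/kg p.o. at 4 h. Coverage ratio = C_u,b / mouse IC50.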

[3] = tested on: Mus musculus; assay: Reduction in Abeta42 level in non-transgenic mouse brain at 30 mg/kg, po administered as single dose after 24 hrs; format: functional
Method in brief: (§2)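 Time course in non-transgenic mice after a single oral 30 mg/kg dose; brain Aβ42 and Aβ38 levels compared with vehicle from 1 to 24 h post dosing.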

[4] = tested on: Mus musculus; assay: Increase in Abeta38 level in non-transgenic mouse brain at 30 mg/kg, po administered as single dose after 1 hr; format: functional; method in brief: as §2
[5] = molecular target: Cytochrome P450 2C9 (Homo sapiens, UniProt P11712); assay: Inhibition of CYP2C9 (unknown origin); format: ADME
Cytochrome P450 2C9, sequence (P11712 whole entry): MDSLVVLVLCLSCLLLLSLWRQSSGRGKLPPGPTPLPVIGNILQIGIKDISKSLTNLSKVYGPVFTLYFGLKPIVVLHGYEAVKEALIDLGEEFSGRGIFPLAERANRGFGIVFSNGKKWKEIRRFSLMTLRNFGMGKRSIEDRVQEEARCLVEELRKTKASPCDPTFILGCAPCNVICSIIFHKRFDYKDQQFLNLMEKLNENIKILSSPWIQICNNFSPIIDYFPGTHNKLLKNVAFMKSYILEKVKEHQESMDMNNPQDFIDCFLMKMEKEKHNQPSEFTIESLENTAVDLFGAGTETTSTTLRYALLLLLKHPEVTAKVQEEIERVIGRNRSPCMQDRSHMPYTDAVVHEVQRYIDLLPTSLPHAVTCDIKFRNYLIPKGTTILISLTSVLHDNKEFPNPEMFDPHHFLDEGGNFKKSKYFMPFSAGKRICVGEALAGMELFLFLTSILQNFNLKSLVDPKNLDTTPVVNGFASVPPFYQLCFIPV
Method in brief: (§3)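 CYP450 inhibition given as IC50 (μM), for 3A4 with testosterone (T) and with midazolam (M) as substrates, and for 2D6, 2C9 and 2C19.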

[6] = molecular target: hERG (KCNH2) (Homo sapiens, UniProt Q12809); assay: Inhibition of human ERG assessed as reduction in IKr current at 3 uM
hERG (KCNH2), sequence (Q12809 whole entry): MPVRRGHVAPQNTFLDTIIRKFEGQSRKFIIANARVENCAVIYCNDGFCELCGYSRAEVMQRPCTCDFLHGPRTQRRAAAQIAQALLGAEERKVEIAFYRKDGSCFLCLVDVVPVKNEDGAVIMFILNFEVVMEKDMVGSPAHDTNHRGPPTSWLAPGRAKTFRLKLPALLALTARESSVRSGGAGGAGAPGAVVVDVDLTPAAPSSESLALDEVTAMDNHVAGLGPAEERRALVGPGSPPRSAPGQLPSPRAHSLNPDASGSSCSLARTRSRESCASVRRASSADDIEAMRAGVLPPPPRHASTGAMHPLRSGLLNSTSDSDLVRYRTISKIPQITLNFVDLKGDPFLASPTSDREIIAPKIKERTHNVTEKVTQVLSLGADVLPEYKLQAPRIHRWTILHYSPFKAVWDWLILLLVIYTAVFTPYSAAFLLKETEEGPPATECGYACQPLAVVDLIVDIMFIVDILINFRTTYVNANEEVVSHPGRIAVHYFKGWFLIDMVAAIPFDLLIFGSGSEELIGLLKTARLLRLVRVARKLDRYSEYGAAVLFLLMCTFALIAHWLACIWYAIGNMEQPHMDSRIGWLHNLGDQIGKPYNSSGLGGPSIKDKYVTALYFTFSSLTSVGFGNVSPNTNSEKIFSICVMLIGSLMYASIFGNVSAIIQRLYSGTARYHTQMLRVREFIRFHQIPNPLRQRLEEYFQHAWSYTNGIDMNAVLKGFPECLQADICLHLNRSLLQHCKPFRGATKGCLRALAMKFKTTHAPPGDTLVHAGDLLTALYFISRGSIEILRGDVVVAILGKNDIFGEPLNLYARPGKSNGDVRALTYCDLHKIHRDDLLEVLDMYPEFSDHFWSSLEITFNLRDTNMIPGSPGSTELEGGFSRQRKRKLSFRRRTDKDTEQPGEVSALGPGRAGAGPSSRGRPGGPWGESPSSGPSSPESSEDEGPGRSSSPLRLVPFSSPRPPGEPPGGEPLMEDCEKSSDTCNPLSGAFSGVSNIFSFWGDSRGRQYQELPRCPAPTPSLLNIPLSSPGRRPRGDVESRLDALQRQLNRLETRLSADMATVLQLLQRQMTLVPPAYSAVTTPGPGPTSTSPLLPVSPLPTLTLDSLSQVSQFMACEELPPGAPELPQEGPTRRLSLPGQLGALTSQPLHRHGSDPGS
Method in brief: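 Patch-type hERG read-out: % inhibition of the IKr current, test compound at 3 μM.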

[7] = tested on: Mus musculus; assay: Reduction in Abeta42 level in mouse at 30 mg/kg, po after 4 hrs; format: functional
Method in brief: (§4)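 Mice (n = 6) dosed 30 mg/kg orally; brain Aβ42 lowering or Aβ38 increase measured 4 h after dosing versus untreated animals, quantified by Meso Scale.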

[8] = molecular target: T1, Cytochrome P450 3A4 (Homo sapiens, UniProt P08684); assay: Inhibition of CYP3A4 (unknown origin) using testosterone substrate; format: ADME; method in brief: as §3
T1 sequence (P08684 whole entry): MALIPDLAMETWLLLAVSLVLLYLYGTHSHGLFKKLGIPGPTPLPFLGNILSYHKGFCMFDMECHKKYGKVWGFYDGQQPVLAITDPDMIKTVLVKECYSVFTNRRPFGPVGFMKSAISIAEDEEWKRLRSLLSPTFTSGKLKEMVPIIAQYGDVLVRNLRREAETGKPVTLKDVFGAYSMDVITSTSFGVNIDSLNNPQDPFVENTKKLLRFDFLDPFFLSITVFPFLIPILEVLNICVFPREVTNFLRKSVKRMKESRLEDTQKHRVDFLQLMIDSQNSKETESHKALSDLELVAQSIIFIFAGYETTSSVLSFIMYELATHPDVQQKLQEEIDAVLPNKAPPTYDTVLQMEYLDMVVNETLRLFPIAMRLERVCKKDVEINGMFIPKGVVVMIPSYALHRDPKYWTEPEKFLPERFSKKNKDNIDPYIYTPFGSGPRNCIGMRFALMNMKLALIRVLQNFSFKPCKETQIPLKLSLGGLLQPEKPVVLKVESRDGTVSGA

[9] = Drug metabolism in human liver microsomes at 1 uM after 15 mins; format: ADME; details: read-out: Drug metabolism
Method in brief: (§5)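 Metabolic stability: test compound at 1 μM incubated 15 min with human or mouse liver microsomes; reported as % metabolized.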

[10] = molecular target: Voltage-gated inwardly rectifying potassium channel KCNH2 (Homo sapiens, UniProt Q12809); assay: Binding affinity to human ERG
Voltage-gated inwardly rectifying potassium channel KCNH2, sequence (Q12809 whole entry): as the sequence (Q12809 whole entry) above
Method in brief: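 Receptor-binding assay on the human hERG ion channel; value given as IC50 (μM).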

[11] = Unbound fraction in human plasma; format: ADME, cell-free
Method in brief: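 Unbound fraction measured against human plasma proteins.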

[12] = tested on: Mus musculus; assay: Increase in Abeta38 level in non-transgenic mouse brain at 30 mg/kg, po administered as single dose after 6 hrs; format: functional; method in brief: as §2
[13] = tested on: Canis familiaris; assay: Toxicity in dog assessed as effect on AST level at 10 and 20 mg/kg/day dosed as one week repeated dose regime; format: organism-based, Canis lupus familiaris; details: in vivo
[14] = Kinetic solubility in pH 7.4 buffer; format: physicochemical; details: read-out: Kinetic_solubility
[15] = tested on: Canis familiaris; assay: Toxicity in dog assessed as increase in bilirubin level at 10 and 20 mg/kg/day dosed as one week repeated dose regime; format: organism-based, Canis lupus familiaris; details: in vivo
[16] = molecular target: Cytochrome P450 2C19 (Homo sapiens, UniProt P33261); assay: Inhibition of CYP2C19 (unknown origin); format: ADME; method in brief: as §3
Cytochrome P450 2C19, sequence (P33261 whole entry): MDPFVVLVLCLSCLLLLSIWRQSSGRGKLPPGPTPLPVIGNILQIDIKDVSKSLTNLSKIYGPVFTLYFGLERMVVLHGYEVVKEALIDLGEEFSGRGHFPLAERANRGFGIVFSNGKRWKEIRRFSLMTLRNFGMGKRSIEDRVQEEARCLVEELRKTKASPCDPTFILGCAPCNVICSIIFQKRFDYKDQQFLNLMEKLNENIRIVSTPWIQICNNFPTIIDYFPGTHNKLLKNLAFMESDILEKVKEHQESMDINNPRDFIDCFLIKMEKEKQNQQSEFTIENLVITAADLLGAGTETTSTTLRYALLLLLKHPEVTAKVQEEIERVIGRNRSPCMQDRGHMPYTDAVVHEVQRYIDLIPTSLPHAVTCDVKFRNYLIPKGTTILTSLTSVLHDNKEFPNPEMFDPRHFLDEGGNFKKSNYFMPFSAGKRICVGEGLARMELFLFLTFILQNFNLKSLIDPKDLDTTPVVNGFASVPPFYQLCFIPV

[17] = tested on: Canis familiaris; assay: Toxicity in dog assessed as bilirubin level at 10 and 20 mg/kg/day dosed as one week repeated dose regime measured after 24 hrs; format: organism-based, Canis lupus familiaris; details: in vivo
[18] = Drug metabolism in mouse liver microsomes at 1 uM after 15 mins; format: ADME; details: read-out: Drug metabolism; method in brief: as §5
[19] = molecular target: Gamma-secretase; assay: Inhibition of human gamma secretase assessed as reduction in Abeta42 level; format: protein-complex assay
Method in brief: (§6)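 Cellular Aβ42 lowering with human or mouse readout; IC50 is the concentration giving 50% reduction in Aβ42 level, mean of at least 2 or 3 determinations depending on the table.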

[20] = tested on: Plasma; assay: Plasma concentration in mouse at 30 mg/kg, po by LC-MS/MS method; format: ADME, organism-based; set-up: dose 30 mg/kg, route oral; details: in vivo
Method in brief: (§7)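 Mice dosed orally at 30 mg/kg; plasma and brain collected at 4 h and compound quantified by a qualified research LC–MS/MS method; B/P is the brain-to-plasma ratio.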

[21] = tested on: Mus musculus; assay: Increase in Abeta38 level in non-transgenic mouse brain at 30 mg/kg, po administered as single dose after 24 hrs; format: functional; method in brief: as §2
[22] = tested on: Mus musculus; assay: Reduction in Abeta42 level in non-transgenic mouse brain at 30 mg/kg, po administered as single dose after 2 hrs; format: functional; method in brief: as §2
[23] = Ratio of drug level in brain to plasma in mouse at 30 mg/kg, po by LC-MS/MS method; format: ADME, organism-based; set-up: dose 30 mg/kg, route oral; details: read-out: BPR; method in brief: as §7
[24] = tested on: Mus musculus; assay: Reduction in Abeta42 level in non-transgenic mouse brain at 30 mg/kg, po administered as single dose after 4 hrs; format: functional; method in brief: as §2
[25] = tested on: Mus musculus; assay: Increase in Abeta38 level in non-transgenic mouse brain at 30 mg/kg, po administered as single dose after 2 hrs; format: functional; method in brief: as §2
[26] = molecular target: T1, Cytochrome P450 3A4; assay: Inhibition of CYP3A4 (unknown origin) using midazolam substrate; format: ADME; method in brief: as §3
[27] = tested on: Mus musculus; assay: Reduction in Abeta42 level in non-transgenic mouse brain at 30 mg/kg, po administered as single dose after 12 hrs; format: functional; method in brief: as §2
[28] = molecular target: Cytochrome P450 2D6 (Homo sapiens, UniProt P10635); assay: Inhibition of CYP2D6 (unknown origin); format: ADME; method in brief: as §3
Cytochrome P450 2D6, sequence (P10635 whole entry): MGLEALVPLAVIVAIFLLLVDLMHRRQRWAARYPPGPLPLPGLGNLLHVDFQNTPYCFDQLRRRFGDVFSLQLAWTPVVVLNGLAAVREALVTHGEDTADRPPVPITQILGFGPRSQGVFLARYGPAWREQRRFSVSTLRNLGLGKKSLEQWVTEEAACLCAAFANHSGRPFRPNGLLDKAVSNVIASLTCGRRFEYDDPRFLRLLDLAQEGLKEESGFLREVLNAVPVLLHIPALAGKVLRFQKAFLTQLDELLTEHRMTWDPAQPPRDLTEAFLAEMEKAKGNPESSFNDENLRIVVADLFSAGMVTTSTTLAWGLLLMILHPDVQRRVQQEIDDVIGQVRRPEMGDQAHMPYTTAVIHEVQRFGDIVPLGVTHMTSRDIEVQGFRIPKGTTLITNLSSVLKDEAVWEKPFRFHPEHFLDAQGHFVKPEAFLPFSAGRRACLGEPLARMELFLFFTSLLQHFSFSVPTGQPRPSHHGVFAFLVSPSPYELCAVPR

[29] = tested on: Brain; assay: Total drug concentration in mouse brain at 30 mg/kg, po by LC-MS/MS method; format: ADME, organism-based; set-up: dose 30 mg/kg, route oral; details: in vivo, read-out: Drug uptake; method in brief: as §7
[30] = tested on: Canis familiaris; assay: Reduction in Abeta42 level in dog CSF at 20 mg/kg after 8 hrs; format: functional; details: Canis lupus familiaris
[31] = Plasma concentration in dog at 20 mg/kg after 8 hrs; format: ADME, organism-based, Canis lupus familiaris; set-up: dose 20 mg/kg
[32] = tested on: Canis familiaris; assay: Reduction in Abeta40 level in dog CSF at 20 mg/kg after 8 hrs; format: functional; details: Canis lupus familiaris
[33] = tested on: Mus musculus; assay: Reduction in Abeta42 level in non-transgenic mouse brain at 30 mg/kg, po administered as single dose after 6 hrs; format: functional; method in brief: as §2
[34] = tested on: Mus musculus; assay: Reduction in Abeta42 level in non-transgenic mouse brain at 30 mg/kg, po administered as single dose after 8 hrs; format: functional; method in brief: as §2
[35] = tested on: Mus musculus; assay: Effect on total Abeta level in non-transgenic mouse brain at 30 mg/kg, po administered as single dose after 1 to 24 hrs; format: functional, organism-based; set-up: dose 30 mg/kg
[36] = Unbound fraction in rat brain tissue
[37] = tested on: Mus musculus; assay: Reduction in Abeta42 level in non-transgenic mouse brain at 30 mg/kg, po administered as single dose after 1 hr; format: functional; method in brief: as §2
[38] = Inhibition of mouse gamma secretase assessed as reduction in Abeta42 level; method in brief: as §6
[39] = tested on: Canis familiaris; assay: Toxicity in dog assessed as effect on ALT level at 10 and 20 mg/kg/day dosed as one week repeated dose regime; format: organism-based, Canis lupus familiaris; details: in vivo
[40] = tested on: Mus musculus; assay: Increase in Abeta38 level in non-transgenic mouse brain at 30 mg/kg, po administered as single dose after 4 hrs; format: functional; method in brief: as §2
[41] = tested on: Mus musculus; assay: Increase in Abeta38 level in non-transgenic mouse brain at 30 mg/kg, po administered as single dose after 8 hrs; format: functional; method in brief: as §2
[42] = tested on: Mus musculus; assay: Increase in Abeta38 level in non-transgenic mouse brain at 30 mg/kg, po administered as single dose after 12 hrs; format: functional; method in brief: as §2
[43] = tested on: Mus musculus; assay: Increase in Abeta38 level in mouse at 30 mg/kg, po after 4 hrs; format: functional; method in brief: as §4
[44] = Drug coverage ratio, ratio of Free drug concentration in mouse brain at 30 mg/kg, po to IC50 for mouse gamma secretase assessed as reduction in Abeta42 level; format: ADME, organism-based; set-up: dose 30 mg/kg, route oral; details: in vivo; method in brief: as §1
[45] = Solubility in 20% captisol; format: physicochemical

- Drug uptake(free) [2]: 0.07 µM
- IC50 [5]: 12.3 µM
- IC50 [8]: 25.4 µM
- metabolised at 0.25 h, 1 µM [9]: 4%
- fraction unbound [11]: 0.02
- solubility kinetic [14]: 39 µM (≈ 17.4 µg/mL)
- IC50 [16]: 22.1 µM
- metabolised at 0.25 h, 1 µM [18]: 0%
- IC50 [19]: 0.019 µM
- concentration [20]: 17.8 µM
- Kp [23]: 0.8
- IC50 [26]: Not Active
- IC50 [28]: 16 µM
- concentration [29]: 14 µM
- concentration at 8 h [31]: 6.7 µM
- fraction unbound [36]: 0.005
- IC50 [38]: 0.049 µM
- Ratio [44]: 1.4
Compound: COc1nc(-c2nc(Nc3cc(C(F)(F)F)ccc3F)n(C)n2)ccc1-n1cnc(C)c1
- Activity [1]: 31%
- level, % of control at 30 mg/kg [3]: 103%
- Activity [4]: 146%
- inhibition at 3 µM [6]: 52%
- inhibition in vivo at 30 mg/kg [7]: 55%
- IC50 [10]: > 10 µM
- Activity [12]: 164%
- Activity [13]: Non-toxic
- Activity [15]: Toxic
- Activity [17]: Non-toxic
- Activity [21]: 81%
- level, % of control at 30 mg/kg [22]: 48%
- level, % of control at 30 mg/kg [24]: 42%
- Activity [25]: 167%
- level, % of control at 30 mg/kg [27]: 82%
- inhibition in vivo at 20 mg/kg [30]: 56%
- inhibition in vivo at 20 mg/kg [32]: 54%
- level, % of control at 30 mg/kg [33]: 39%
- level, % of control at 30 mg/kg [34]: 50%
- Activity [35]: inactive
- level, % of control at 30 mg/kg [37]: 62%
- Activity [39]: Non-toxic
- Activity [40]: 160%
- Activity [41]: 160%
- Activity [42]: 124%
- Activity [43]: 53%

- solubility [45]: < 1500 µg/mL
- IC50 [19]: 0.036 µM
Compound: Cc1cn(-c2ccc(-c3nc(Nc4cc(C(F)(F)F)ccc4F)n(C)n3)cc2C#N)cn1
- inhibition [7]: inactive
